How the values were obtained:
[1] = system: bovine Capthesin B; conditions: read-out: bovine Cathepsin B IC50; cited from earlier work
[2] = system: human cervical carcinoma cell line HeLa; assay: Cytotoxicity, MTT assay, HeLa cells; format: cell-based; conditions: read-out: IC50 HeLa, 24h incubation, 1% DMSO stock diluted with medium
Procedure, shortened: (§1)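 Cells were kindly donated by a university culture unit. They were grown in DMEM with 10% FBS and 1% penicillin/streptomycin/amphotericin B at 37°C and 5% CO2. Monolayers (~5×10^4) were grown 72 h, then exposed 24 h to test compound (0–100 μM; diluted from fresh DMSO stock; final DMSO ≤0.6% v/v). MTT was added for 3.5 h, formazan dissolved in DMSO, and A570 read (690 nm background). IC50 is mean ±SE of three experiments, triplicate microcultures.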

[3] = system: human breast adenocarcinoma cell line MCF7; assay: Cytotoxicity, MTT assay, MCF-7 cells; format: cell-based; conditions: read-out: IC50 MCF-7, 24h incubation
Procedure, shortened: as §1

[4] = system: human colon adenocarcinoma cell line HT-29; assay: Cytotoxicity, MTT assay, HT-29 cells; format: cell-based; conditions: read-out: IC50 HT-29, 24h incubation
Procedure, shortened: as §1

[5] = system: human breast adenocarcinoma MDA-MB 231 cell line; assay: Cytotoxicity, XTT assay, MDA-MB-231 cells; format: cell-based; conditions: read-out: IC50 MDA-MB-231, 24h incubation
Procedure, shortened: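 Cells kept adherent in DMEM with penicillin/streptomycin and 10% FBS (37°C, 5% CO2/[…]). Seeded at 5×10^3 cells/well in phenol red-free, antibiotic-free DMEM with 10% FBS and 2 mM L-glutamine, and grown 24 h. Test compound added at 0.1–50 μM final for 24 h. XTT added at 0.3 mg/mL final for 4 h, then A450 read. Survival is the treated/untreated absorbance ratio. IC50 given as mean (±SE) of three independent experiments, triplicate microcultures per concentration.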

[6] = system: non-tumorigenic human embryonic kidney cells HEK-293T; assay: Cytotoxicity, XTT assay, HEK-293T cells; format: cell-based; conditions: read-out: IC50 HEK-239T, 24h incubation
Procedure, shortened: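 Cells were maintained in DMEM with 100 U/mL penicillin, 100 μg/mL streptomycin and 10% FBS, humidified, 37°C, 5% CO2/[…]. Seeding was 5×10^3 cells/well in phenol red-free, antibiotic-free DMEM with 10% FBS and 2 mM L-glutamine, grown 24 h. Test compound (final 0.1–50 μM) was given for 24 h or 48 h. XTT (final 0.3 mg/mL) ran 4 h, read at 450 nm. Survival was taken as treated/untreated absorbance. IC50 is mean ±SE of three experiments, triplicate microcultures.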

[7] = system: MDA-MB-231 cells; assay: ApoTox-Glo Triplex assay; format: cell-based, human; conditions: 10.7 μM, 24 h
[8] = Stability in solution by 1H-NMR spectroscopy; format: physicochemical; conditions: D2O, PBS-D2O or neat DMSO-d6
[9] = target: Human serum albumin (HSA) (Homo sapiens, UniProt P02768); assay: HSA tryptophan fluorescence quenching; format: binding; conditions: HSA 10 μM, complex 10–100 μM
Sequence of Human serum albumin (HSA) (P02768 25-609): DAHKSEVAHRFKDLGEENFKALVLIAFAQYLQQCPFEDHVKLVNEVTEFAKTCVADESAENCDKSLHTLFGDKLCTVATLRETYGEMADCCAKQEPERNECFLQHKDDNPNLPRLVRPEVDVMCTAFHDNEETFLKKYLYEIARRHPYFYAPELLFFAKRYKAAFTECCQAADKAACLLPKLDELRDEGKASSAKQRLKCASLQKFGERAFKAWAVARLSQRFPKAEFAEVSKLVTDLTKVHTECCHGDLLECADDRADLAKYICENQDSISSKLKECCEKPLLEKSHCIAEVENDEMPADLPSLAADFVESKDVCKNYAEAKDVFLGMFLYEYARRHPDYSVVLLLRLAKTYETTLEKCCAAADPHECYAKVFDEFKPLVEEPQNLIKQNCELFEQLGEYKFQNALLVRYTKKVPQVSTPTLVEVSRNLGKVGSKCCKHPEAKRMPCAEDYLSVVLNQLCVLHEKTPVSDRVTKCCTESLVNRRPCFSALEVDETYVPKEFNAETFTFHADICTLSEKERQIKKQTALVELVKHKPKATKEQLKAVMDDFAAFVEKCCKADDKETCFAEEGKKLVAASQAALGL
Procedure, shortened: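 HSA (10 μM) in phosphate buffer (pH 7.4) received ten successive additions from an 8 mM DMSO stock of test compound, giving final 10–100 μM. Trp emission was recorded at room temperature, 300–450 nm, excitation 295 nm, 240 s after each addition. Compound, buffer and DMSO fluorescence were negligible. Data were fitted to F0/F = 1 + KSV[Q].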

[10] = system: plasmid (pBR322) DNA; assay: Electrophoresis mobility shift assay with plasmid DNA; format: binding

Cc1ccc(C(C)C)cc1.[Cl][Ru]([Cl])[PH]12CN3CN(CN(C3)C1)C2 [RAPTA-C]
IC50 [1]: 2.5 µM

G1-[[NCPh(o-N)Ru(η^6-p-cymene)Cl]Cl]4 [Compound 17]
IC50 [2]: 8.1 ± 0.4 µM | IC50 [3]: 6.9 ± 0.5 µM | IC50 [4]: 5.6 ± 0.1 µM | IC50 [5]: 6.1 ± 1 µM | IC50 [6]: 10.7 µM | necrotic cells [7]: 27% | reduction of MDA-MB-231 viability [7]: ca. 58% | treated cells remaining viable [7]: 42% | apoptotic cells ([7]; caspase-3/-7 activity): 16% | stability by 1H-NMR over 72 hours [8]: did not observe changes | shape of Stern-Volmer plot F0/F versus [Q] [9]: positive deviation | interaction with plasmid DNA at acidic, neutral and basic pH ([10]; metal/DNAbp ratio 2.0, pH 6, 7 and 8): do not interact with plasmid (pBR322) DNA

N.N.[Cl][Pt][Cl] [cisplatin, cis-diamminedichloroplatinum (II), reference compound]
effect on electrophoretic mobility of plasmid DNA ([10]; 37°C, 20 h, Tris/HCl buffer, drug/DNA ratio up to 2.0): both increase and decrease the mobility of the OC and the CCC forms

Cc1ccccc1.[Cl][Ru]([Cl])[PH]12CN3CN(CN(C3)C1)C2 [RAPTA-T]
IC50 [1]: 1.5 µM
